Test results from ChEMBL document CHEMBL1240406, “Identification of novel human immunodeficiency virus type 1-inhibitory peptides based on the antimicrobial peptide database” (Antimicrob Agents Chemother, 2010).
Where a SMILES comes first, the peptide text is derived from it. [ ]: non-standard residue; d: D form. aThr = C[C@H](O)[C@H](N)C(=O)O

How the values were obtained:
[1] = Cytotoxicity against human CEM-SS cells infected with HIV1 3B after 6 days by XTT assay; type: cell-based; details: read-out: TC50
[2] = Therapeutic index, ratio of TC50 for human CEM-SS cells infected with HIV1 3B to EC50 for HIV1 3B infected in human CEM-SS cells; type: cell-based; details: read-out: TI
Summary of the method: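 CEM-SS cells (2.5 × 10^3/well) in RPMI 1640 with 10% heat-inactivated FBS were infected with HIV-1 IIIB (MOI 0.0005–0.001). Peptides were added in triplicate at six serial concentrations, 0.32–100 μg/ml. Cultures were held at 37°C, 5% CO2 for 6 days, then stained with XTT. EC50 (virus inhibition) and TC50 (cell viability) were derived from the XTT read-out, and TI was taken from these.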

[3] = tested on: Human immunodeficiency virus 1; assay: Antiviral activity against HIV1 3B infected in human CEM-SS cells assessed as inhibition of viral replication after 6 days by XTT assay; type: functional, organism-based; details: Human immunodeficiency virus 1, 3B, CEM-SS, 144 h
Summary of the method: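 Peptides were added in triplicate at six serial concentrations, 0.32–100 μg/ml. Cultures were held at 37°C, 5% CO2 for 6 days, then stained with XTT. EC50 (virus inhibition) and TC50 (cell viability) were derived from the XTT read-out, and TI was taken from these.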

H-GWLKKIESIIDAF-OH
CC50 at 144 h [1]: > 65.8 µM
selectivity ratio [2]: > 2.2
EC50 [3]: 29.5 µM

H-GLRSRIWLWVLLMIWQESNRFKRM-OH
CC50 at 144 h [1]: > 32.1 µM
selectivity ratio [2]: > 25.7
EC50 [3]: 1.25 µM

H-GIWSDLAEIIKKF-OH
CC50 at 144 h [1]: > 65.8 µM

H-INLKAIAALAKKLL-OH
CC50 at 144 h [1]: > 67.6 µM
EC50 [3]: > 67.6 µM

H-GIFDKLAKEISIW-OH
CC50 at 144 h [1]: > 65.8 µM
EC50 [3]: > 65.8 µM

Cc1cn([C@H]2C[C@H](N=[N+]=[N-])[C@@H](CO)O2)c(=O)[nH]c1=O [ZIDOVUDINE]
CC50 at 144 h [1]: > 0.5 µM

H-GWFDIIKKIASEL-OH
CC50 at 144 h [1]: 38.9 µM
selectivity ratio [2]: 3.6
EC50 [3]: 10.7 µM

H-VFQFLGRIIHHVGNFVHGFSHVF-OH [Clavanin B]
CC50 at 144 h [1]: 37.1 µM
selectivity ratio [2]: > 5.18
EC50 [3]: 7.1 µM

H-VDKPDYRPRPRPPNM-OH [Metalnikowin I]
CC50 at 144 h [1]: > 54.4 µM
EC50 [3]: > 54.4 µM

H-SWKSMAKKLKEYMEKLKQRA-OH [Latarcin 3a]
CC50 at 144 h [1]: > 40.3 µM
selectivity ratio [2]: > 1.23
EC50 [3]: 32.7 µM

H-GMASKAGAIAGKIAKVALKAL-NH2
CC50 at 144 h [1]: > 50.8 µM
EC50 [3]: > 50.8 µM

H-GLFDIIKKIAESW-OH
CC50 at 144 h [1]: 37 µM
selectivity ratio [2]: 3.2
EC50 [3]: 11.7 µM

H-GIIDIAKKLFESW-OH
CC50 at 144 h [1]: > 65.8 µM
selectivity ratio [2]: > 3.3
EC50 [3]: 20.1 µM

H-KGRGKQGGKVRAKAKTRSS-OH [Parasin I]
CC50 at 144 h [1]: > 50 µM
EC50 [3]: > 50 µM

H-IKWKKLLRAAKRIL-NH2
CC50 at 144 h [1]: 1.3 µM
selectivity ratio [2]: < 0.02
EC50 [3]: > 57.6 µM

H-GLNTLKKVFQGLHEAIKLINNHVQ-OH
CC50 at 144 h [1]: > 36.8 µM
EC50 [3]: 35.7 µM

H-GLRSKIWLWVLLMIWQESNKFKKM-OH
CC50 at 144 h [1]: > 32.9 µM
selectivity ratio [2]: > 1.04
EC50 [3]: 31.6 µM

CC[C@H](C)[C@H](NC(=O)[C@H](CC(C)C)NC(=O)[C@H](C)NC(=O)[C@@H]1CCCN1C(=O)[C@H](CCCNC(=N)N)NC(=O)[C@@H](N)Cc1ccccc1)C(=O)N[C@H](C(=O)N[C@@H](CCCNC(=N)N)C(=O)N[C@H](C(=O)N[C@@H](CCCCN)C(=O)NCC(=O)N[C@H](C(=O)N[C@@H](CCCNC(=N)N)C(=O)N[C@@H](CC(C)C)C(=O)O)[C@H](C)O)[C@H](C)O)C(C)C [Hyposin-5] (H-FRPALIVR[aThr]KG[aThr]RL-OH)
CC50 at 144 h [1]: > 61.4 µM
EC50 [3]: > 61.4 µM

H-GKPRPYSPRPTSHPRPIRV-OH [DROSOCIN]
CC50 at 144 h [1]: > 45.5 µM
EC50 [3]: > 45.5 µM

H-GIWDTIKSMGKVFAGKILQNL-NH2 [Brevinin-2]
CC50 at 144 h [1]: 7.42 µM
selectivity ratio [2]: 4.49
EC50 [3]: 1.65 µM

CC[C@H](C)[C@H](NC(=O)[C@H](CCCNC(=N)N)NC(=O)[C@H](CC(C)C)NC(=O)[C@H](CCC(N)=O)NC(=O)[C@H](CCCCN)NC(=O)[C@H](CC(C)C)NC(=O)[C@H](CC(C)C)NC(=O)[C@H](CC(C)C)NC(=O)[C@@H](NC(=O)[C@H](CCCCN)NC(=O)[C@H](CC(=O)O)NC(=O)[C@H](C)NC(=O)[C@@H](NC(=O)[C@H](CCCCN)NC(=O)[C@H](CCCCN)NC(=O)[C@H](CC(=O)O)NC(=O)[C@@H](NC(=O)[C@@H](N)Cc1cnc[nH]1)C(C)C)C(C)C)C(C)C)C(=O)N[C@@H](CCSC)C(=O)N[C@@H](CCCNC(=N)N)C(=O)N[C@@H](CC(C)C)C(=O)N[C@@H](CC(C)C)C(=O)N[C@H](C(=O)N[C@@H](CCCNC(=N)N)C(=O)N[C@@H](CC(C)C)C(=O)O)[C@@H](C)O [SPINIGERIN]
CC50 at 144 h [1]: > 33.3 µM
selectivity ratio [2]: > 10.9
EC50 [3]: 3.05 µM

H-GFKRIVQRIKDFLRNLV-NH2
CC50 at 144 h [1]: 10.8 µM
selectivity ratio [2]: 14.2
EC50 [3]: 0.76 µM

CC[C@H](C)[C@H](NC(=O)[C@@H]1CCCN1C(=O)[C@H](Cc1cnc[nH]1)NC(=O)[C@H](CCCCN)NC(=O)[C@@H]1CCCN1C(=O)[C@@H](N)CCCNC(=N)N)C(=O)N[C@@H](CCCCN)C(=O)N[C@@H](Cc1cnc[nH]1)C(=O)N[C@@H](CCC(N)=O)C(=O)NCC(=O)N[C@@H](CC(C)C)C(=O)N1CCC[C@H]1C(=O)N[C@@H](CCC(N)=O)C(=O)N[C@@H](CCC(=O)O)C(=O)N[C@H](C(=O)N[C@@H](CC(C)C)C(=O)N[C@@H](CC(N)=O)C(=O)N[C@@H](CCC(=O)O)C(=O)N[C@@H](CC(N)=O)C(=O)N[C@@H](CC(C)C)C(=O)N[C@@H](CC(C)C)C(=O)N[C@@H](CCCNC(=N)N)C(=O)N[C@@H](Cc1ccccc1)C(=O)O)C(C)C [ISRACIDIN]
CC50 at 144 h [1]: > 36.2 µM
EC50 [3]: > 36.2 µM
